Measurements as given in ChEMBL document CHEMBL1926642, “Relevance of the C-5 position to schweinfurthin induced cytotoxicity” (2011).

Key:
Assay type in all cases: functional
[1] = system: HT-29; experiment: Growth inhibition of human HT-29 cells after 48 hrs by sulforhodamine B assay; conditions: HT-29, 48 h
[2] = system: SNB-75; experiment: Growth inhibition of human SNB75 cells after 48 hrs by sulforhodamine B assay; conditions: SNB-75, 48 h
[3] = system: COLO 205; experiment: Growth inhibition of human COLO205 cells after 48 hrs by sulforhodamine B assay; conditions: COLO 205, 48 h
[4] = system: U-251; experiment: Growth inhibition of human U251 cells after 48 hrs by sulforhodamine B assay; conditions: U-251, 48 h
[5] = system: SW-620; experiment: Growth inhibition of human SW620 cells after 48 hrs by sulforhodamine B assay; conditions: SW-620, 48 h
[6] = system: MDA-MB-435; experiment: Growth inhibition of human MDA-MB-435 cells after 48 hrs by sulforhodamine B assay; conditions: MDA-MB-435, 48 h
[7] = system: M14; experiment: Growth inhibition of human M14 cells after 48 hrs by sulforhodamine B assay; conditions: M14, 48 h
[8] = system: TK-10; experiment: Growth inhibition of human TK10 cells after 48 hrs by sulforhodamine B assay; conditions: TK-10, 48 h
[9] = system: HOP-62; experiment: Growth inhibition of human HOP62 cells after 48 hrs by sulforhodamine B assay; conditions: HOP-62, 48 h
[10] = system: CAKI-1; experiment: Growth inhibition of human Caki1 cells after 48 hrs by sulforhodamine B assay; conditions: CAKI-1, 48 h
[11] = system: HOP-92; experiment: Growth inhibition of human HOP92 cells after 48 hrs by sulforhodamine B assay; conditions: HOP-92, 48 h
[12] = system: PC-3; experiment: Growth inhibition of human PC3 cells after 48 hrs by sulforhodamine B assay; conditions: PC-3, 48 h
[13] = system: SF-295; experiment: Growth inhibition of human SF295 cells after 48 hrs by sulforhodamine B assay; conditions: SF-295, 48 h
[14] = system: A549; experiment: Growth inhibition of human A549 cells after 48 hrs by sulforhodamine B assay; conditions: A549, 48 h
[15] = system: SR; experiment: Growth inhibition of human SR cells after 48 hrs by sulforhodamine B assay
[16] = system: NCI-H460; experiment: Growth inhibition of human NCI-H460 cells after 48 hrs by sulforhodamine B assay; conditions: NCI-H460, 48 h
[17] = system: SK-MEL-5; experiment: Growth inhibition of human SK-MEL-5 cells after 48 hrs by sulforhodamine B assay; conditions: SK-MEL-5, 48 h
[18] = system: IGROV-1; experiment: Growth inhibition of human IGROV1 cells after 48 hrs by sulforhodamine B assay; conditions: IGROV-1, 48 h
[19] = system: BT-549; experiment: Growth inhibition of human BT549 cells after 48 hrs by sulforhodamine B assay; conditions: BT-549, 48 h
[20] = system: 786-0; experiment: Growth inhibition of human 786-0 cells after 48 hrs by sulforhodamine B assay; conditions: 786-0, 48 h
[21] = system: KM12; experiment: Growth inhibition of human KM12 cells after 48 hrs by sulforhodamine B assay; conditions: KM12, 48 h
[22] = system: UACC-257; experiment: Growth inhibition of human UACC257 cells after 48 hrs by sulforhodamine B assay; conditions: UACC-257, 48 h
[23] = system: EKVX; experiment: Growth inhibition of human EKVX cells after 48 hrs by sulforhodamine B assay
[24] = system: MCF7; experiment: Growth inhibition of human MCF7 cells after 48 hrs by sulforhodamine B assay; conditions: MCF7, 48 h
[25] = system: DU-145; experiment: Growth inhibition of human DU145 cells after 48 hrs by sulforhodamine B assay; conditions: DU-145, 48 h
[26] = system: K562; experiment: Growth inhibition of human K562 cells after 48 hrs by sulforhodamine B assay; conditions: K562, 48 h
[27] = system: UO-31; experiment: Growth inhibition of human UO31 cells after 48 hrs by sulforhodamine B assay; conditions: UO-31, 48 h
[28] = system: OVCAR-8; experiment: Growth inhibition of human OVCAR8 cells after 48 hrs by sulforhodamine B assay; conditions: OVCAR-8, 48 h
[29] = system: OVCAR-5; experiment: Cytotoxicity against human OVCAR5 cells assessed as cell growth at 10 uM after 48 hrs by sulforhodamine B assay relative to control; conditions: OVCAR-5, 48 h, read-out: Activity
How it was run: (§1)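 Compounds went through the NCI 60 cell-line screen, whose current protocol tests first at a single dose.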

[30] = system: HCT-15; experiment: Cytotoxicity against human HCT15 cells assessed as cell growth at 10 uM after 48 hrs by sulforhodamine B assay relative to control; conditions: HCT-15, 48 h, read-out: Activity; how it was run: as §1
[31] = system: SNB-19; experiment: Cytotoxicity against human SNB19 cells assessed as cell growth at 10 uM after 48 hrs by sulforhodamine B assay relative to control; conditions: SNB-19, 48 h, read-out: Activity; how it was run: as §1
[32] = system: 786-0; experiment: Cytotoxicity against human 786-0 cells assessed as cell growth at 10 uM after 48 hrs by sulforhodamine B assay relative to control; conditions: 786-0, 48 h, read-out: Activity; how it was run: as §1
[33] = read-out: pLC50 (the source's name) (converted)

SMILES: COc1cc(/C=C/c2cc(O)c3c(c2)C[C@@H]2C(C)(C)[C@H](O)CC[C@@]2(C)O3)cc(O)c1C/C=C(\C)CCC=C(C)C
- GI50 [1]: 1.23 µM
- LC50 (concentration killing 50% of cells) [1]: 27.5 µM
- TGI ([1]; read-out: pTGI (converted)): 4.9 µM
- GI50 [2]: 0.123 µM
- LC50 [2]: 33.9 µM
- TGI ([2]; read-out: pTGI (converted)): 6.31 µM
- GI50 [3]: 0.575 µM
- LC50 [3]: 7.24 µM
- TGI ([3]; read-out: pTGI (converted)): 2.24 µM
- GI50 [4]: 0.0759 µM
- LC50 [4]: 10.7 µM
- TGI ([4]; read-out: pTGI (converted)): 2.63 µM
- GI50 [5]: 0.331 µM
- LC50 [5]: 5.13 µM
- TGI ([5]; read-out: pTGI (converted)): 1.58 µM
- GI50 [6]: 0.794 µM
- LC50 [6]: 34.7 µM
- TGI ([6]; read-out: pTGI (converted)): 5.01 µM
- GI50 [7]: 1.1 µM
- LC50 [7]: 18.6 µM
- TGI ([7]; read-out: pTGI (converted)): 3.47 µM
- GI50 [8]: 2.19 µM
- LC50 [8]: 41.7 µM
- TGI ([8]; read-out: pTGI (converted)): 8.91 µM
- GI50 [9]: 0.479 µM
- LC50 [9]: 30.2 µM
- TGI ([9]; read-out: pTGI (converted)): 8.13 µM
- GI50 [10]: 1.7 µM
- LC50 [10]: 38.9 µM
- TGI ([10]; read-out: pTGI (converted)): 6.76 µM
- GI50 [11]: 2.29 µM
- LC50 [11]: 50.1 µM
- TGI ([11]; read-out: pTGI (converted)): 6.61 µM
- GI50 [12]: 0.372 µM
- CC50 [12, 33]: 41.7 µM
- TGI ([12]; read-out: pTGI (converted)): 5.25 µM
- LC50 [13]: 26.9 µM
- GI50 ([13]; read-out: GI50): 0.022 µM
- GI50 ([13]; read-out: pGI50 (converted)): 0.024 µM
- TGI ([13]; read-out: pTGI (converted)): 0.195 µM
- LC50 [14]: 40.7 µM
- GI50 ([14]; read-out: GI50): 0.72 µM
- GI50 ([14]; read-out: pGI50 (converted)): 0.955 µM
- TGI ([14]; read-out: pTGI (converted)): 10.7 µM
- GI50 [15]: 0.288 µM
- LC50 [15]: 100 µM
- TGI ([15]; read-out: pTGI (converted)): 4.07 µM
- GI50 [16]: 0.339 µM
- LC50 (concentration killing 50% of cells) [16]: 64.6 µM
- TGI ([16]; read-out: pTGI (converted)): 9.12 µM
- GI50 [17]: 0.955 µM
- LC50 [17]: 5.37 µM
- TGI ([17]; read-out: pTGI (converted)): 2.29 µM
- GI50 [18]: 2.09 µM
- LC50 [18]: 40.7 µM
- TGI ([18]; read-out: pTGI (converted)): 11 µM
- GI50 [19]: 0.275 µM
- LC50 [19]: 69.2 µM
- TGI ([19]; read-out: pTGI (converted)): 12 µM
- GI50 [20]: 0.0339 µM
- CC50 [20, 33]: 15.5 µM
- TGI ([20]; read-out: pTGI (converted)): 1.45 µM
- GI50 [21]: 1.17 µM
- LC50 [21]: 7.08 µM
- TGI ([21]; read-out: pTGI (converted)): 2.88 µM
- GI50 [22]: 7.59 µM
- LC50 [22]: 61.7 µM
- TGI ([22]; read-out: pTGI (converted)): 23.4 µM
- GI50 [23]: 0.977 µM
- LC50 (50% lethal concentration) [23]: 36.3 µM
- TGI ([23]; read-out: pTGI (converted)): 10.2 µM
- GI50 [24]: 0.309 µM
- LC50 [24]: 29.5 µM
- TGI ([24]; read-out: pTGI (converted)): 3.47 µM
- GI50 [25]: 2 µM
- LC50 [25]: 77.6 µM
- TGI ([25]; read-out: pTGI (converted)): 11.7 µM
- GI50 [26]: 0.263 µM
- LC50 [26]: 100 µM
- TGI ([26]; read-out: pTGI (converted)): 6.92 µM
- GI50 [27]: 0.178 µM
- LC50 [27]: 37.2 µM
- TGI ([27]; read-out: pTGI (converted)): 11.5 µM
- GI50 [28]: 2.82 µM
- LC50 [28]: 51.3 µM
- TGI ([28]; read-out: pTGI (converted)): 12.6 µM

SMILES: COc1cc(/C=C/c2cc(Br)c3c(c2)C[C@@H]2C(C)(C)[C@H](O)CC[C@@]2(C)O3)cc(O)c1C/C=C(\C)CCC=C(C)C
- growth at 10 µM [29]: 105%
- growth at 10 µM [30]: 96.1%
- growth at 10 µM [31]: 106%
- growth at 10 µM [32]: 96%

SMILES: COCc1cc(/C=C/c2cc(O)c(C/C=C(\C)CCC=C(C)C)c(OC)c2)cc2c1O[C@]1(C)CC[C@@H](O)C(C)(C)[C@H]1C2
- growth at 10 µM [29]: 114%
- growth at 10 µM [30]: 84.2%
- growth at 10 µM [31]: 96.4%
- growth at 10 µM [32]: 69.8%
